# Experimental data taken from ChEMBL document CHEMBL3751842, “Novel triazolothiadiazines act as potent anticancer agents in liver cancer cells through Akt and ASK-1 proteins” (Bioorg Med Chem, 2016).
# Active and inactive are the calls of the source. The calls are words filed in the database; no cut-off is given here.
# Legend:
# Huh-7 [1] = test: Induction of apoptosis in human HuH7 cells assessed as nuclear condensation at 10 uM after 48 hrs by Hoechst 33258 staining-based immunofluorescence microscopy; type: functional, cell-based
# Procedure, shortened: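 Cells on coverslips were incubated overnight, then treated with 10 µM compound or DMSO for 48 h. They were washed in ice-cold PBS, fixed in cold methanol for 10 min, and stained with 1 µg/mL Hoechst 33258 for 5 min in the dark. Nuclei were examined by fluorescence microscopy with a 40x objective.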
# Huh-7 [2] = test: Induction of apoptosis in human HuH7 cells assessed as decrease in cyclin D1 level after 24 to 48 hrs by Western blot analysis; type: functional, cell-based
# Procedure, shortened: (§1)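 Cells were exposed to compound or DMSO control for 24 or 48 h. Lysates were loaded at […] protein per lane and immunoblotted with antibodies diluted 1:100 to 1:500 in 5% BSA-TBS-T. Targets were p-Akt (Ser473), Akt, p-GSK3-α/β (Ser21/9), GSK3-α/β, SAPK/JNK, p-SAPK/JNK (Thr183/Tyr185), PARP, p-β-catenin, β-catenin, cyclin D1, p-ASK1 (S83) and p-ASK1 (S966). Actin served as the loading control.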
# [3] = biological target: Glycogen synthase kinase-3 beta (Homo sapiens) (UniProt P49841); test: Inhibition of GSK3beta phosphorylation in human HuH7 cells after 24 to 48 hrs by Western blot analysis; type: cell-based; settings: Huh-7; procedure, shortened: as §1
# Chain of Glycogen synthase kinase-3 beta (Homo sapiens) (P49841 whole entry, looked up): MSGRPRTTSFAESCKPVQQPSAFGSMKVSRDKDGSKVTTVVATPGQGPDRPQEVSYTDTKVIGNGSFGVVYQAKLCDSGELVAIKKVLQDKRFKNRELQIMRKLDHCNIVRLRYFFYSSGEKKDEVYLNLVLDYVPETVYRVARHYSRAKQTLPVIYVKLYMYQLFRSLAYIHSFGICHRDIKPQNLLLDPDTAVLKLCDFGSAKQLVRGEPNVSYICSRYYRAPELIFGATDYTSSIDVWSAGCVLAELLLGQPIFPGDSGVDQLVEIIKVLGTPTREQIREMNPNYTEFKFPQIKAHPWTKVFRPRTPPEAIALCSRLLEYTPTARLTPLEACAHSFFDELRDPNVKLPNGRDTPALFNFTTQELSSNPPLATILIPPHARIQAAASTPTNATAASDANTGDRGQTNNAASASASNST
# Huh-7 [4] = test: Induction of cell cycle arrest in human HuH7 cells assessed as accumulation at subG1 phase at 10 uM after 24 to 48 hrs by propidium iodide staining based FACS analysis; type: functional
# Procedure, shortened: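 Huh7 cells were seeded at 300,000 per 100-mm dish. After 24 h they were treated with 10 µM compound or DMSO for 24 h and 48 h. Cells were trypsinized, fixed in ice-cold 70% ethanol and stored at −20 °C. They were then stained with propidium iodide and cell-cycle distribution, including SubG1, was read by flow cytometry.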
# Huh-7 [5] = test: Induction of apoptosis in human HuH7 cells assessed as PARP cleavage after 24 to 48 hrs by Western blot analysis; type: functional, cell-based; procedure, shortened: as §1
# Huh-7 [6] = test: Cytotoxicity against human HuH7 cells assessed as cell impedance at IC25 to IC100 measured every 30 mins for 72 hrs by RT-CES assay; type: functional, cell-based; settings: TDE = time-dependent effect
# Procedure, shortened: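 Huh7 cells were seeded at 1000–5000 cells/well on electrode plates. […] Impedance was read as cell index every 10 min for the first 24 h, then every 30 min, over 72 h. Data were normalized to DMSO; inhibition (%) = [1 − (CI treated/CI DMSO)] × 100. Each experiment was run at least three times.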
# MCF7 = test: Cytotoxicity against human MCF7 cells assessed as growth inhibition after 72 hrs by sulforhodamine B assay; type: functional, cell-based; settings: Homo sapiens, MCF7, 72 h; read-out: IC50
# Procedure, shortened: (§2)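 Cells were grown at 37°C, 5% CO2 in DMEM with 10% FBS. They were seeded at 1000–3000 cells/well, grown 24 h, then exposed to compound at 2.5–40 µM for 72 h. Cells were fixed in 10% TCA for 1 h at 4°C, stained with 0.4% SRB in 1% acetic acid for 10 min, and the dye solubilized in 10 mM Tris. Absorbance was read at 515 nm; runs were in triplicate; IC50 was calculated, with fits of R2 0.8–1 accepted.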
# [7] = Cytotoxicity against human Mahlavu cells assessed as growth inhibition after 72 hrs by sulforhodamine B assay; type: functional, cell-based; settings: Homo sapiens, Mahlavu, 72 h; read-out: IC50; procedure, shortened: as §2
# [8] = Cytotoxicity against human FOCUS cells assessed as growth inhibition after 72 hrs by sulforhodamine B assay; type: functional, cell-based; settings: Homo sapiens, FOCUS, 72 h; read-out: IC50; procedure, shortened: as §2
# HepG2 = test: Cytotoxicity against human HepG2 cells assessed as growth inhibition after 72 hrs by sulforhodamine B assay; type: functional, cell-based; settings: Homo sapiens, HepG2, 72 h; read-out: IC50; procedure, shortened: as §2
# [9] = Cytotoxicity against human Hep3B cells assessed as growth inhibition after 72 hrs by sulforhodamine B assay; type: functional, cell-based, Hep 3B2; settings: Homo sapiens, Hep3B, 72 h; read-out: IC50; procedure, shortened: as §2
# [10] = Effect on un-phosphorylated beta-catenin level in human Mahlavu cells after 24 to 48 hrs by Western blot analysis; type: ADME, cell-based; procedure, shortened: as §1
SMILES,Activity (Huh-7 [1]),Activity (Huh-7 [2]),inhibition [3],Activity (Huh-7 [4]),Activity (Huh-7 [5]),Activity (Huh-7 [6]),IC50 (MCF7),IC50 [7],IC50 [8],IC50 (HepG2),IC50 [9],Activity [10]
COc1ccc(C2=Nn3c(nnc3C(C)c3ccc(CC(C)C)cc3)SC2)cc1 (centres undefined),Active,Active,Active,Active,Active,tde,5.2 µM,13.6 µM,2.4 µM,3.8 µM,6.5 µM,Non-toxic
Cc1ccc(C2=Nn3c(nnc3C(C)c3ccc(CC(C)C)cc3)SC2)cc1 (centres undefined),Active,Active,Active,Active,Active,tde,6.3 µM,8.5 µM,6.8 µM,7.3 µM,5.3 µM,Non-toxic
